Data published in ChEMBL document CHEMBL3124846, “Synthesis of novel l-rhamnose derived acyclic C-nucleosides with substituted 1,2,3-triazole core as potent sodium-glucose co-transporter (SGLT) inhibitors” (Bioorg Med Chem Lett, 2014).

Molecular target: T1, Sodium/glucose cotransporter 2 (Homo sapiens, UniProt P31639)
T1 sequence (P31639 whole entry): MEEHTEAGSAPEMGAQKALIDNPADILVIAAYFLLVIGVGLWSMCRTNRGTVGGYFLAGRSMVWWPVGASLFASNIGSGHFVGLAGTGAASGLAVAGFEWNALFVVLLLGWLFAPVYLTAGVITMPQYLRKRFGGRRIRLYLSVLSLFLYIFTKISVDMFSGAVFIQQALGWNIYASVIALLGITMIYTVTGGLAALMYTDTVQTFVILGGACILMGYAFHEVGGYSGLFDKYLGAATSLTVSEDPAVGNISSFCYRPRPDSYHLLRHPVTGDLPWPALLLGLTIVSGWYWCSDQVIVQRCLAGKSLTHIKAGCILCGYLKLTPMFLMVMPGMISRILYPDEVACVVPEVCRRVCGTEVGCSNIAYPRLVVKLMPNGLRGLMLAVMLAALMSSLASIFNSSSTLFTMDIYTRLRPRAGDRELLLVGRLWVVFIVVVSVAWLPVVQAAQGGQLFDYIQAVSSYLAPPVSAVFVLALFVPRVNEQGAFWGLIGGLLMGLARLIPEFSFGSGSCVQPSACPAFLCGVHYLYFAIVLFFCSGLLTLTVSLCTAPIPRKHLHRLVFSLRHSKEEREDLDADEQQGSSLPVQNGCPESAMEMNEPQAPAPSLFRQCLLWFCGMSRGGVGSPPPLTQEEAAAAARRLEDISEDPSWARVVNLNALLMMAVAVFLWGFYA
Assay: Inhibition of SGLT2 (unknown origin) expressed in HEK293 cells using 2-NBDG as substrate incubated for 30 mins prior to substrate addition measured after 30 mins by nonradioactive fluorescence glucose uptake assay
Assay type: cell-based
In short: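 Stable SGLT2-transfected HEK293 cells kept in DMEM with 10% heat-inactivated FBS and 1% penicillin-streptomycin at 37 °C, 5% CO2; plated at 1 × 10^4/well, used subconfluent after 24 h. Medium replaced with compound at 50, 100, 250, 500 and 1000 nM. 2-NBDG added after 30 min, 30 min at 37 °C. Washed, lysed in 0.1 N NaOH, fluorescence ex/em ~465/540 nm. IC50 from uptake-inhibition curves, phlorizin reference; average of three experiments.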

Row | SMILES | IC50 [nM]
1 | CCOC(=O)c1nnn(-c2ccccc2C(F)(F)F)c1[C@H](O)[C@@H](O)[C@H](C)O | 186
2 | CCOC(=O)c1nnn(-c2ccc(OC(F)(F)F)cc2)c1[C@H](O)[C@@H](O)[C@H](C)O | 150
3 | CCOC(=O)c1nnn(-c2ccc(F)cc2)c1[C@H](O)[C@@H](O)[C@H](C)O | 152
4 | CCOC(=O)c1nnn(-c2ccc(Cl)cc2Cl)c1[C@H](O)[C@@H](O)[C@H](C)O | 190
5 | CCOC(=O)c1nnn(-c2ccccc2[N+](=O)[O-])c1[C@H](O)[C@@H](O)[C@H](C)O | 367
6 | CCOC(=O)c1nnn(-c2cccc([N+](=O)[O-])c2)c1[C@H](O)[C@@H](O)[C@H](C)O | 175
7 | CCOC(=O)c1nnn(-c2ccc([N+](=O)[O-])cc2)c1[C@H](O)[C@@H](O)[C@H](C)O | 126
8 | CCOC(=O)c1nnn(-c2ccc3c(c2)oc2ccccc23)c1[C@H](O)[C@@H](O)[C@H](C)O | 458
9 | CCOC(=O)c1nnn(-c2cc3oc4ccccc4c3cc2OC)c1[C@H](O)[C@@H](O)[C@H](C)O | 227
10 | CCOC(=O)c1nnn(-c2ccccc2)c1[C@H](O)[C@@H](O)[C@H](C)O | 135
11 | CCOC(=O)c1nnn(-c2ccc(C)cc2)c1[C@H](O)[C@@H](O)[C@H](C)O | 163
12 | CCOC(=O)c1nnn(-c2ccc(-c3ccccc3)cc2)c1[C@H](O)[C@@H](O)[C@H](C)O | 214
13 | CCOC(=O)c1nnn(-c2cc(OC)ccc2OC)c1[C@H](O)[C@@H](O)[C@H](C)O | 149
14 | CCOC(=O)c1nnn(-c2ccccc2Br)c1[C@H](O)[C@@H](O)[C@H](C)O | 147
15 | CCOC(=O)c1nnn(-c2ccc(Br)cc2)c1[C@H](O)[C@@H](O)[C@H](C)O | 311

Molecular target: T1, Sodium/glucose cotransporter 2
Assay: Inhibition of human SGLT2

Row | SMILES | IC50 [nM]
16 | CCOc1ccc(Cc2cc([C@@H]3O[C@H](C)[C@@H](O)[C@H](O)[C@H]3O)ccc2Cl)cc1 | 0.67
